# Bioassay records from PubChem.
# An excerpt weighted towards active compounds, which were near 2.8% of everything screened.
# EP2 mod = modulates human prostaglandin E2 receptor EP2 signaling; actives 0.83% (n = 260,000); EP2-expressing cells, cAMP HTRF FRET, PGE2 co-stimulation; induction, % at 25 µM; AID 940;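 active means compounds whose cAMP rise, as percent of the full-agonist control response, exceeds 60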;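 further: rat C6 glioma line stably carrying human EP2 under a CMV promoter; the protocol text gives 20 µM as final concentration; 100% = response of wells given 1 µM PGE2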
# Target sequence (P43116 whole entry, looked up): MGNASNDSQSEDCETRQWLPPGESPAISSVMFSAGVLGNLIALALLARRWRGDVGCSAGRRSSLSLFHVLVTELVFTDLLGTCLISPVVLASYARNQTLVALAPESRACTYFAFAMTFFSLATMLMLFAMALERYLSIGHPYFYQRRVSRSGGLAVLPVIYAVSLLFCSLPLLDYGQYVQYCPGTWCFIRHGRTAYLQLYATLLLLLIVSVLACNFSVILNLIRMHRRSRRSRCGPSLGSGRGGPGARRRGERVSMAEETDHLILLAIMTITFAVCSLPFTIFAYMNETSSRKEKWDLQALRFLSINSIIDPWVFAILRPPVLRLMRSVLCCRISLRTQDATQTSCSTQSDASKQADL
# NPY-Y1 PAM-ag = potentiators or agonists of human neuropeptide Y receptor Y1; P25929; NPY-Y1 expressing cells, potentiator/agonist activation; activation, % at 3.6 µM; actives 0.37% (n = 220,000); in the data active means activation above about 33%, passing the limit was not always enough;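 further: cells stimulated with NPY at EC10 then isoproterenol at EC100; 0% = low agonist plus stimulus and 100% = saturating agonist plus stimulus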
# NPY2 pot ag = human NPY-Y2 potentiation or agonism, primary screen | cells expressing NPY-Y2, potentiator/agonist read-out | activation, % at 3.6 µM | actives 0.45% (n = 220,000); in the data active means activation above about 27%;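 further: cells stimulated with NPY near EC25 plus isoproterenol at EC100; 0% = vehicle plus submaximal agonist and 100% = vehicle plus saturating agonist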
# Target sequence (P49146 whole entry, looked up): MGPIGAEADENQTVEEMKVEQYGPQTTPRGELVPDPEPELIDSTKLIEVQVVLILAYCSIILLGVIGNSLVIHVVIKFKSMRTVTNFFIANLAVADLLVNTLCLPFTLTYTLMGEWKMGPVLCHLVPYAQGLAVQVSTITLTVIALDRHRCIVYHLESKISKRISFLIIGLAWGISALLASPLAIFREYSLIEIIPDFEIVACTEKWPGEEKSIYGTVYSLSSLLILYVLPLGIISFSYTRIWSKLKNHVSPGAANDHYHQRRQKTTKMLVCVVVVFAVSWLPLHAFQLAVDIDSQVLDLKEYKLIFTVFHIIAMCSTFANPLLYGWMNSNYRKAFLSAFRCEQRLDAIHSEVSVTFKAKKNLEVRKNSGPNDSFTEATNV
# PGE2 EP2 inh = inhibitors of human EP2 prostaglandin E2 receptor. inhibition, % at 25 µM. C6 glioma cells expressing human EP2, cAMP TR-FRET; cells stimulated with saturating PGE2. actives 0.52% (n = 260,000). P43116;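 active means percent inhibition above 40 after rounding to a whole number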;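 further: rat C6 glioma host cells with rolipram phosphodiesterase inhibitor present; the protocol text gives 20 µM as final concentration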
# NPY-Y2 antag = NPY-Y2 (human) receptor antagonism; NPY-Y2 expressing cells, antagonist mode; actives 0.99% (n = 140,000); P49146; inhibition, % at 2.7 µM; AID 793;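 further: 0% = vehicle with agonist challenge and 100% = reference antagonist with challenge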
# NPY-Y1 antag = blocks the human neuropeptide Y Y1 receptor; actives 1% (n = 200,000); inhibition, % at 3.6 µM; HEK293-CNG Y1 cells, membrane potential fluorescence; NPY at EC95, then isoproterenol; P25929;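 active means inhibition above the campaign mean inhibition of all tested compounds plus 3 SD, cut at about 20% in these data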;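 further: 0% = DMSO wells given NPY plus isoproterenol and 100% = isoproterenol alone without NPY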
#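 Material: HEK293 cells with Y1 receptor plus CNG channel; times: compound incubation 1 h at room temperature, readout 45 min post-stimulation; signal: fluorescence, membrane potential probe; read-out basis: fluorescence ratio normalized to % inhibition between controls; benchmarks: full-block control isoproterenol-only wells, zero-block control NPY plus isoproterenol wells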
# NPY1 antag conf = human NPY-Y1 antagonism, confirmation; shares compounds with NPY-Y1 antag; HEK293-CNG NPY-Y1, membrane potential fluorescence, cAMP; NPY challenge against isoproterenol-raised cAMP; inhibition, % at 3.6 µM; actives 21% (n = 1,200); AID 1254; in the data active means inhibition above about 20%;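 further: 0% = vehicle with agonist plus stimulus and 100% = stimulus alone without agonist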
# NPY2 antag ctr = counter-screen for NPY-Y1 antagonists: human NPY-Y2 antagonism | shares compounds with NPY-Y1 antag | HEK293 NPY-Y2 CNG membrane potential fluorescence; cells given NPY, then isoproterenol | inhibition, % at 3.6 µM | actives 28% (n = 1,200);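 further: 0% = DMSO with agonist challenge and 100% = reference antagonist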
# * hit, by the source's call; . = not tested or not shown; ! = a repeat was not active. Unless noted, no stated cut-off is given here; in the data, active means inhibition above about 17%; inactive means the rest.
SMILES,EP2 mod,NPY-Y1 PAM-ag,NPY2 pot ag,PGE2 EP2 inh,NPY-Y2 antag,NPY-Y1 antag,NPY1 antag conf,NPY2 antag ctr
CCCCOC(=O)c1ccc(NC(=S)NC(=O)c2c(Cl)cnn2C)cc1,27.9,-36.1,-15.4,18.4,8.0,25.2*,9.1,12.2
O=C(NC(=S)Nc1ccc(Oc2ccccc2)cc1)c1ccc(Cl)cc1,29.9,-34.1,-5.8,21.2,4.5,20.4*,9.4,10.5
Cc1ccccc1NC(=O)C1CCCN(S(=O)(=O)c2cccc3cccnc23)C1 (centres undefined),0.8,8.4,-9.1,8.5,-0.3,96.4*,1.8,2.5
CC(=O)OCC[N+](C)(C)C,-5.0,-75.1,-19.8,13.3,2.9,26.8*,29.4*,17.5*!
O=C(Nc1ccc(C(F)(F)F)cc1Cl)c1ccc(Cn2cc(Br)cn2)o1,27.1,-51.6,-23.5,14.4,7.6,21.8*,6.8,8.1
Cc1cccc(C)c1NC(=S)N(Cc1ccccc1)Cc1cccs1,63.0*,-27.9,-18.4,8.7,.,38.0*,17.1,20.1*
CSc1ccc(C2c3[nH]c4ccccc4c3CCN2C(=O)c2cc(C)n(C)n2)cc1 (centres undefined),-12.2,-13.1,-25.9,5.4,.,27.1*,14.6,41.1*
CCCc1[nH]nc2c1C(c1ccsc1)C(C#N)=C(N)O2 (centres undefined),-55.2,14.8,-2.4,6.1,.,40.0*,37.5*,22.3*
C=CCNC(=O)CSc1nnc(-c2ccncc2)n1Cc1ccco1,28.3,.,.,9.3,.,.,.,.
CN1CN2C(=O)N3CN(C)CN4C(=O)N(C1)C2C34 (centres undefined),5.9,.,.,6.3,.,.,.,.
O=C(NCCC1=CCCCC1)c1cc(-c2ccncc2)nc2ccccc12,-17.4,-81.4,-70.7,4.1,.,26.6*,26.9*,23.4*
COC(=O)C1CCCN1S(=O)(=O)c1ccc2ccccc2c1 (centres undefined),-24.9,6.8,3.2,9.8,9.0,40.6*,57.0*,26.9*
O=C(Nc1ccccc1N1CCN(c2ccccc2)CC1)c1ccccc1,43.2,-31.6,-30.7,3.7,.,41.4*,34.1*,20.0*
Cc1cc(NC(=O)c2cc(-c3ccco3)on2)n(-c2ccccc2)n1,1.3,2.2,11.0,1.1,-0.3,2.6,.,.
CC(NS(=O)(=O)c1ccc(C(C)(C)C)cc1)c1nc(-c2ccncc2)n[nH]1 (centres undefined),-38.5,.,.,5.0,.,.,.,.
CC1(C)C2CCC1(C)C(OCC[N+](C)(C)CC(=O)OC1CCCCC1)C2 (centres undefined),0.9,-46.8,2.2,6.3,1.6,23.7*,10.3,14.0
O=C(C1CC1)N(CCN(Cc1ccccc1)C(=O)C1CC1)Cc1ccccc1,17.1,-25.5,-8.7,.,15.5,54.6*,39.6*,24.2*
C/C(CCc1oc2c(Br)cc(Br)cc2c1-c1ccc(C)o1)=N\O,52.4,1.2,-0.4,26.1,2.4,4.0,.,.
CCOC(=O)C[N+](C)(C)CCOC1CC2CCC1(C)C2(C)C (centres undefined),5.9,-28.2,-6.7,8.6,.,24.2*,10.1,6.1
CCCn1c(SCC(=O)Nc2cccc(NC(C)=O)c2)nc2c1c(=O)n(C)c(=O)n2C,-20.6,.,.,14.5,.,.,.,.
COc1cccc(-c2cc(C(=O)N3CCN(C(c4ccccc4)c4ccccc4)CC3)no2)c1,37.3,-31.1,-6.3,4.3,6.8,23.6*,6.5,7.6
C=CCOc1ccccc1CN1CCC(CO)(CCOc2ccccc2)CC1,-23.3,-33.6,-40.8,1.7,.,27.0*,10.1,17.0
O=C(Nc1ncnc2c1ncn2C1OC(COC(=O)c2ccccc2)C(F)C1O)c1ccccc1 (centres undefined),-9.7,-4.3,-4.4,19.6,-0.5,7.0,.,.
CCOC(=O)CN1C(=O)N[C@H](c2ccc(Br)cc2)C(C(C)=O)=C1C,32.3,-16.2,-9.2,0.5,11.4,23.6*,4.1,6.0
Cc1cc(CNC(=O)Cn2cnc3sc(C)cc3c2=O)c2[nH]c(C)c(C)c2c1,-34.7,.,.,3.2,.,.,.,.
SMILES,EP2 mod,NPY-Y1 PAM-ag,NPY2 pot ag,PGE2 EP2 inh,NPY-Y2 antag,NPY-Y1 antag,NPY1 antag conf,NPY2 antag ctr
CCCCOC(=O)c1cc(=O)[nH]c2ccc(C)cc12,-19.1,-5.1,2.7,9.6,.,22.0*,10.3,7.5
CC(C)c1ccc2nc(SCc3ccc(CC(=O)O)cc3)c(C#N)cc2c1,16.0,.,.,9.5,.,.,.,.
CNCc1cc(Cl)cc(OC)c1OC(C)C,44.5,-5.4,-8.2,5.1,.,24.3*,24.1*,9.8
CC1=CC(C)(C)N(C(=O)CNC2CCCCC2)c2cc(C)ccc21,24.6,-1.7,-5.2,6.5,.,24.6*,20.9*,6.6
O=C1CCC(C(=O)OCC(=O)C23CC4CC(CC(C4)C2)C3)N1 (centres undefined),23.6,22.1,-1.7,11.8,-0.5,23.4*,-2.2,0.6
COc1ccc(C(=O)N2CCN(Cc3nc4ccccc4c(=O)[nH]3)CC2)cc1,1.7,.,.,13.1,.,.,.,.
Cc1cc(=O)n2c(C(=O)Nc3ccc(C(=O)OC(C)C)cc3)c(C(=O)Nc3ccccc3)sc2n1,-4.2,-136.2,-48.2,7.6,.,25.1*,34.8*,28.8*
CC(C)NC(=O)c1ccc2c(c1)N(CC(=O)NCc1ccccc1)C(=O)C(C)(C)O2,0.1,.,.,6.5,.,.,.,.
CC(C)c1nnc(SCC(=O)NCc2ccco2)n1C,12.5,12.2,-0.9,8.5,1.4,-4.1,.,.
COCC(=O)Nc1sc2c(c1C(=O)OC)C(C(=O)OC)CC2 (centres undefined),-6.7,-20.9,-10.4,3.3,7.9,-2.3,.,.
O=C(Nc1ccc(F)cc1)c1sc2cc(C(F)(F)F)cnc2c1-c1cccs1,34.4,-67.7,-36.3,6.5,7.8,22.9*,12.5,16.8
O=c1ccc2cc3c4c(c2o1)CCCN4CCC3,-51.0,-3.0,-0.5,7.1,.,5.4,.,.
CC(=O)N(Cc1ccc(Br)cc1)c1cccc(C)c1C,-2.1,-11.1,2.0,1.1,.,33.5*,1.4,5.3
O=C(O)c1nn(-c2ccccc2)nc1-c1nn(-c2ccccc2)nc1C(=O)O,8.0,-32.5,-18.9,11.3,8.9,30.8*,10.0,9.6
CCOC(=O)c1ccc(CNC(=O)CSc2nnnn2-c2ccc(Cl)cc2)o1,24.5,-8.6,-14.5,.,8.3,20.4*,10.4,12.1
Cc1noc(C)c1CSc1nnc(-c2ccccc2F)n1CCc1ccccc1,1.8,-15.5,9.3,1.8,12.0,20.5*,4.5,3.7
CCOC(=O)C1(CCOc2ccccc2)CCN(Cc2cccn2-c2ncccn2)CC1,18.1,-9.5,-25.0,5.3,.,24.7*,10.8,12.1
